Results taken from ChEMBL document CHEMBL1153063 (Bioorg Med Chem Lett, 2009).

How the values were obtained:
[1] = biological target: Neuronal acetylcholine receptor subunit alpha-7 (Rattus norvegicus, UniProt Q05941); experiment: Displacement of [125I]BTX from rat alpha7 nAChR expressed in rat GH4C1 cells; assay type: cell-based, GH4-C1
How it was run: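 GH₄C₁ cell binding with [¹²⁵I]-BTX; six-point dose–response curve in triplicate, values averaged.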

[2] = biological target: Neuronal acetylcholine receptor subunit alpha-7 (Rattus norvegicus) (UniProt Q05941); experiment: Agonist activity at rat alpha7 nAChR expressed in Xenopus oocytes at 32 uM by two-electrode voltage clamp technique relative to nicotine; assay type: functional, cell-based; details: Oocyte
How it was run: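 Rat alpha7 nAChR cRNA (10–50 ng) injected into Xenopus oocytes defolliculated with collagenase (1.3 mg/mL, 3 h); oocytes kept in Barth's saline up to 2 weeks. Test compounds applied at 32 µM.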

[3] = biological target: Neuronal acetylcholine receptor subunit alpha-3 (Homo sapiens, UniProt P32297); experiment: Displacement of [3H]epibatidine from alpha3 nAChR in human IMR32 cells; assay type: cell-based, IMR-32
How it was run: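 IMR32 cell binding with [³H]-epibatidine; six-point dose–response curve in triplicate, values averaged.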

[4] = biological target: Neuronal acetylcholine receptor; alpha4/beta2 (Rattus norvegicus, UniProt P09483+P12390); experiment: Displacement of L-[3H]Nicotine from alpha4beta2 nAChR in rat brain homogenate by rapid filtration method; assay type: tissue-based
[5] = Octanol-aqueous buffer partition coefficient, log D at pH 7.4; assay type: physicochemical
[6] = Aqueous solubility of the compound; assay type: physicochemical; details: buffer
hERG (KCNH2) = hERG (KCNH2) (Homo sapiens, UniProt Q12809); experiment: Displacement of [3H]dofetilide from human ERG expressed in HEK293 cells at 10 uM; assay type: cell-based; details: HEK293 cells expressing human ERG, probe [3H]dofetilide
How it was run: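 Binding of [³H]dofetilide to hERG stably expressed in HEK293 cells; reported as percent inhibition of binding.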

[7] = biological target: T1, 5-hydroxytryptamine receptor 3A (Homo sapiens, UniProt P46098); experiment: Displacement of [3H]LY278584 from human 5HT3 receptor expressed in HEK293 cells; assay type: cell-based
T1 sequence (P46098 whole entry): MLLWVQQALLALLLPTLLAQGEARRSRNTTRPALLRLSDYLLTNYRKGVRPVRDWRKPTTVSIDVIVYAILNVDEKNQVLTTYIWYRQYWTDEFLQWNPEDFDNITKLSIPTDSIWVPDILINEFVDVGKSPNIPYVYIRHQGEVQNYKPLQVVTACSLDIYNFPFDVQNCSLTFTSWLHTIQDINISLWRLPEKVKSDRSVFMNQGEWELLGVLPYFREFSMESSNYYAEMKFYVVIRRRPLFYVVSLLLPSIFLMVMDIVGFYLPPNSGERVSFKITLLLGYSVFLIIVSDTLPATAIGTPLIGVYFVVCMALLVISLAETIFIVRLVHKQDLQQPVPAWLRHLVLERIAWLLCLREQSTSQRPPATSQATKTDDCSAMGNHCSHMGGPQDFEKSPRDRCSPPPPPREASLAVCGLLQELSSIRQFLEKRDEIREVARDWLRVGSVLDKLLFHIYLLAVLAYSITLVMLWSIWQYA
How it was run: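 HEK293 cells expressing human 5-HT₃; [³H]-LY278584 binding, six-point dose–response curve in triplicate, values averaged.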

[8] = Intrinsic clearance in human liver microsomes at 1 uM at pH 7.4 after 30 mins; assay type: ADME, Microsome
How it was run: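 Pooled liver microsomes in phosphate buffer pH 7.4, 1 μM substrate; sampled at 30 min.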

[9] = Drug concentration in Sprague-Dawley rat brain at 5 mg/kg, sc after 1 hr; assay type: ADME, organism-based; design: dose 5 mg/kg, route subcutaneous; details: read-out: Drug uptake
How it was run: (§1)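 Male Sprague-Dawley rats (n = 3) given 5 mg/kg s.c.; brain, plasma and CSF levels assessed 1 h post dose.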

[10] = Plasma concentration in Sprague-Dawley rat at 5 mg/kg, sc after 1 hr; assay type: ADME, organism-based; design: dose 5 mg/kg, route subcutaneous; how it was run: as §1
[11] = Ratio of drug level in brain to plasma in Sprague-Dawley rat at 5 mg/kg, sc after 1 hr; assay type: ADME, organism-based; design: dose 5 mg/kg, route subcutaneous
How it was run: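 Male Sprague-Dawley rats (n = 3) received a single subcutaneous dose of 5 mg/kg. Brain, plasma and CSF drug levels were assessed 1 h post dose, and the brain level was expressed relative to the plasma level.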

[12] = Drug concentration in Sprague-Dawley rat CSF at 5 mg/kg, sc after 1 hr; assay type: ADME, organism-based, Cerebrospinal fluid; design: dose 5 mg/kg, route subcutaneous; details: read-out: Drug uptake; how it was run: as §1

Chain of Neuronal acetylcholine receptor; alpha4/beta2 (P09483 whole entry): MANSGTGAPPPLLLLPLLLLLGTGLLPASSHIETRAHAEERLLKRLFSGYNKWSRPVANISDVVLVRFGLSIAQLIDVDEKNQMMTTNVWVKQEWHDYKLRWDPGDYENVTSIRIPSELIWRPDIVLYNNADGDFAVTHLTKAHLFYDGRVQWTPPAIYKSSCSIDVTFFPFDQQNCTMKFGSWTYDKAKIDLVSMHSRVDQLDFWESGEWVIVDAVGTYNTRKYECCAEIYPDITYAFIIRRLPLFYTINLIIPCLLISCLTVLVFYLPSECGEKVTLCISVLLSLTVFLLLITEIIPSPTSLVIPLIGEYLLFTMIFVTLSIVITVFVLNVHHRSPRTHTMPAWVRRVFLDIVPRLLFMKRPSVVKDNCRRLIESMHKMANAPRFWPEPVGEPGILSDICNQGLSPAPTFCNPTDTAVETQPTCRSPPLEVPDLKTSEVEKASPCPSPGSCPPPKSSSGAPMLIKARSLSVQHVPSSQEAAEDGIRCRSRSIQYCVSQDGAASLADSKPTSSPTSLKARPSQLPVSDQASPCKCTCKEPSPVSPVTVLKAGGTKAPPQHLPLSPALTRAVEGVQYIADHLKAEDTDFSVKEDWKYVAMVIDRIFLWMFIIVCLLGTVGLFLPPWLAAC
Chain of Neuronal acetylcholine receptor; alpha4/beta2 (P12390 whole entry): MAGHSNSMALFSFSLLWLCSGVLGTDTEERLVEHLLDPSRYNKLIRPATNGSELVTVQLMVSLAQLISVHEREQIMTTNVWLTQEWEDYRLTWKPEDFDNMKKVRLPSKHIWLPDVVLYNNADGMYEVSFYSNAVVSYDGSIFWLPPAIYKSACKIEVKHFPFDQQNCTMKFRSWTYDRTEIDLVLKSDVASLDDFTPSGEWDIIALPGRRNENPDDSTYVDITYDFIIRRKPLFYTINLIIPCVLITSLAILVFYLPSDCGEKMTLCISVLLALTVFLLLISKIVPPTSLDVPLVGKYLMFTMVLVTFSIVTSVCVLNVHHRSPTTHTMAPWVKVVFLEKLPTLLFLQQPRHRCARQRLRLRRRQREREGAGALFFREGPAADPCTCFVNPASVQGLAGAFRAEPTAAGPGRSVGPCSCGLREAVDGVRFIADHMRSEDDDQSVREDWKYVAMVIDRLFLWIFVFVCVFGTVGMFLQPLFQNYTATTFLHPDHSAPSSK
Chain of Neuronal acetylcholine receptor subunit alpha-7 (Rattus norvegicus) (Q05941 whole entry): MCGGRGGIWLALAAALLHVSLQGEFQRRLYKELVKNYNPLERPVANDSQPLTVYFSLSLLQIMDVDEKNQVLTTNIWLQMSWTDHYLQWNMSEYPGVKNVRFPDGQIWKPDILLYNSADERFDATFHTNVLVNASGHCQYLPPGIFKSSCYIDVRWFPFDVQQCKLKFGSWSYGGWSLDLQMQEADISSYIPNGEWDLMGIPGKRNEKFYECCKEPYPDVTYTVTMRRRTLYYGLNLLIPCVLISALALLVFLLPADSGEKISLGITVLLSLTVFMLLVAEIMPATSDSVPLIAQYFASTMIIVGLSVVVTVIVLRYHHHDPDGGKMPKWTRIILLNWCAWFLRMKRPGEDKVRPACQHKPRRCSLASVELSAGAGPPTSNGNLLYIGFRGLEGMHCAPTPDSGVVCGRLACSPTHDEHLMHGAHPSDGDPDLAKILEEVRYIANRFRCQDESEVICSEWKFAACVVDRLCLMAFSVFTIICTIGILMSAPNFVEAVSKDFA
Chain of Neuronal acetylcholine receptor subunit alpha-7 (Q05941 whole entry): as above
Chain of Neuronal acetylcholine receptor subunit alpha-3 (P32297 whole entry): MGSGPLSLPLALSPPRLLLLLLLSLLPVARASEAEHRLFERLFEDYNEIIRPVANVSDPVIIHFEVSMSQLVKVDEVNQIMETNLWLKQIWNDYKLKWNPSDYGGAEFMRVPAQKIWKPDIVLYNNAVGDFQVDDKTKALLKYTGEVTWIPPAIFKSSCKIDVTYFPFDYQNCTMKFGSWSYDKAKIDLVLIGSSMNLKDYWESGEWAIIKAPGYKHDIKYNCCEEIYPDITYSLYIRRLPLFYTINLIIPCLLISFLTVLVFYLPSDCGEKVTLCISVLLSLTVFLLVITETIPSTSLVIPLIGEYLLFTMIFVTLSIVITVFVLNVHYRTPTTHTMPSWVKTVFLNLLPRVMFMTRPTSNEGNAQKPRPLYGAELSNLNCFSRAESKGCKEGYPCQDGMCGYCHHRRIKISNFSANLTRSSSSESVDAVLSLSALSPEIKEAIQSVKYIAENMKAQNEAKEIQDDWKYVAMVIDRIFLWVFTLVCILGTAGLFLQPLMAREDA
Chain of hERG (KCNH2) (Q12809 whole entry): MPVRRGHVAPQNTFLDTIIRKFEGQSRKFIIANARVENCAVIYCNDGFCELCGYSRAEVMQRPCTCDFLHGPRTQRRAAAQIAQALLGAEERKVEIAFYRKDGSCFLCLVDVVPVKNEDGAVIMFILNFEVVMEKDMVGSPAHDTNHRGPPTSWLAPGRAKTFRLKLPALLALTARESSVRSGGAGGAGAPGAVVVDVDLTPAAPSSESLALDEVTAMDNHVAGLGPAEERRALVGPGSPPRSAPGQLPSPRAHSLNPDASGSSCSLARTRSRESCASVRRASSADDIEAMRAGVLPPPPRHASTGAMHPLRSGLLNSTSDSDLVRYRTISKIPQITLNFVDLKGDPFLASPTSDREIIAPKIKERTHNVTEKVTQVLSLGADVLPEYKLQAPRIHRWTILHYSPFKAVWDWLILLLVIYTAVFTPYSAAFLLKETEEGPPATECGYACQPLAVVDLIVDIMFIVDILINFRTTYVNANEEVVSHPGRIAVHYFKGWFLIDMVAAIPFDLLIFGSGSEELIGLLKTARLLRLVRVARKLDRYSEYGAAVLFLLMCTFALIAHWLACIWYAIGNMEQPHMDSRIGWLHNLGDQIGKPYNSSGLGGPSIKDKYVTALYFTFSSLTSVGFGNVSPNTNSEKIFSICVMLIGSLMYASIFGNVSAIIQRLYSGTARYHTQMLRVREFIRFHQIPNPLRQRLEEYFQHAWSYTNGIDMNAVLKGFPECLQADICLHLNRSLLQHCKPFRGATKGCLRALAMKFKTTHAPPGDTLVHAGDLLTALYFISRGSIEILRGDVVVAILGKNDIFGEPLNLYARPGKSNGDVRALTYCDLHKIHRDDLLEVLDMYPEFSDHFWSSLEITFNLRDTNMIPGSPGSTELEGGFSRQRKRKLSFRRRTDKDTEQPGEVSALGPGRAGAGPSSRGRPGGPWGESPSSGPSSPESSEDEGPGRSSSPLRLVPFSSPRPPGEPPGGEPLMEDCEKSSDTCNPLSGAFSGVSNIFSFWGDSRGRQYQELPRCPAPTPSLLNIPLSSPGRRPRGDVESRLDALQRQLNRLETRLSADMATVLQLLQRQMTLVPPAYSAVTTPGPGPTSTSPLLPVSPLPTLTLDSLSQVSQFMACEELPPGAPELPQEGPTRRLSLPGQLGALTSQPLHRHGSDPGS

| SMILES | Ki [1] | Activity [2] | IC50 [4] | further results |
| --- | --- | --- | --- | --- |
| O=C(Oc1ccccc1Cl)N1CCN2CCC1CC2 | 868 nM | – | – | – |
| COc1ccc(OC(=O)N2CCN3CCC2CC3)cc1 | 201 nM | 126% | – | – |
| O=C(Oc1cccc(Oc2ccccc2)c1)N1CCN2CCC1CC2 | 13 nM | 40% | – | – |
| O=C(Nc1ccc(Br)cc1)OC1CN2CCC1C2 (configuration not stated) [QUINUCLIDINE CARBAMATE] | – | 90% | – | – |
| O=c1c(Br)ccc2n1C[C@@H]1CNC[C@H]2C1 | – | – | – | IC50 [3]: 0.0156 µM |
| S=C(Oc1ccccc1)N1CCN2CCC1CC2 | 749 nM | 28% | – | – |
| Cc1cc(OC(=O)N2CCN3CCC2CC3)ccc1Br | 50 nM | 83% | 7.22 µM | IC50 [3]: 4.02 µM |
| O=C(Oc1cccc(Br)c1)N1CCN2CCC1CC2 | 9.5 nM | 70% | – | – |
| O=C(Oc1cccc(Cl)c1)N1CCN2CCC1CC2 | 32 nM | 77% | 3.5 µM | – |
| CN1CCCN(C(=O)Oc2ccc(Br)cc2)CC1 | > 5710 nM | 10% | – | – |
| O=C(OCc1ccccc1)N1CCN2CCC1CC2 | 3350 nM | – | – | – |
| O=C(c1ccccc1)c1ccc(OC(=O)N2CCN3CCC2CC3)cc1 | 95 nM | 35% | – | – |
| O=C(Oc1ccc(-c2ccccc2)cc1)N1CCN2CCC1CC2 | 215 nM | 111% | – | – |
| O=C(c1ccccc1)c1cc(OC(=O)N2CCN3CCC2CC3)ccc1Br | 16 nM | 201% | 2.04 µM | IC50 [3]: 1.39 µM |
| O=C(Oc1cccc(-c2ccccc2)c1)N1CCN2CCC1CC2 | 9 nM | 9% | – | – |
| C[C@@H]1CN(C(=O)Oc2ccc(Br)cc2)[C@@H](C)CN1 | > 5000 nM | – | – | – |
| O=S(=O)(c1ccc(Br)cc1)N1CCN2CCC1CC2 | > 4720 nM | – | – | – |
| O=C(Oc1ccc(Br)cc1)N1CCCN2CCC1CC2 | 383 nM | 27% | > 10 µM | – |
| O=C(Oc1cccc(F)c1)N1CCN2CCC1CC2 | 35 nM | 47% | 1.06 µM | – |
| O=C(Oc1ccc(-c2ccccn2)cc1)N1CCN2CCC1CC2 | 354 nM | 174% | – | – |
| O=C(Oc1ccc(Br)cc1)N1CCN2CCC(CC2)C1 | 763 nM | – | > 10 µM | – |

| SMILES | Ki [1] | Activity [2] | IC50 [4] | further results |
| --- | --- | --- | --- | --- |
| O=C(Oc1ccccc1)N1CCN2CCC1CC2 | 739 nM | 99% | 1.04 µM | – |
| Cc1ccc(OC(=O)N2CCN3CCC2CC3)cc1 | 178 nM | 202% | – | – |
| O=C(Oc1ccc(Oc2ccccc2)cc1)N1CCN2CCC1CC2 | 212 nM | 241% | – | – |
| O=C(Cc1ccc(Br)cc1)N1CCN2CCC1CC2 | > 5000 nM | 1.7% | – | – |
| O=C(Oc1ccc(-c2ccncc2)cc1)N1CCN2CCC1CC2 | 207 nM | 191% | – | – |
| O=C(Oc1ccc(Cl)c(F)c1)N1CCN2CCC1CC2 | 86 nM | 110% | 6.98 µM | IC50 [3]: 9.96 µM |
| O=C(Oc1ccc(Br)c(Cl)c1)N1CCN2CCC1CC2 | 33 nM | 203% | 7.12 µM | IC50 [3]: 2.09 µM |
| O=C(Oc1ccc(Cl)c(Cl)c1)N1CCN2CCC1CC2 | 31 nM | 195% | – | – |
| O=C(Oc1ccc(Cl)cc1)N1CCN2CCC1CC2 | 79 nM | 145% | > 5 µM | IC50 [3]: > 5 µM |
| C[C@@H]1CN(C(=O)Oc2ccc(Br)cc2)C[C@H](C)N1 | > 5000 nM | < 0.1% | – | – |
| O=C(Oc1ccc(-c2cccnc2)cc1)N1CCN2CCC1CC2 | 203 nM | 189% | > 5 µM | – |
| O=C(Oc1ccc2ccccc2c1)N1CCN2CCC1CC2 | 23 nM | 175% | 9.88 µM | IC50 [3]: 4.91 µM; logD [5]: 2.3; solubility [6]: > 65 µg/mL; inhibition at 10 µM (hERG (KCNH2)): 8%; IC50 [7]: > 3.16 µM; CLint scaled at 1 µM [8]: 12 mL/min/kg; concentration at 1 h [9]: 5290 ng/g; concentration at 1 h [10]: 463 ng/mL; Kp at 1 h [11]: 11.6; concentration at 1 h [12]: 343 nM |
| O=C(Oc1ccc(Br)cc1)N1CCN2CCC1CC2 [SSR180711] | – | 158% | > 5 µM | IC50 [3]: > 6.48 µM; logD [5]: 2.1; solubility [6]: > 65 µg/mL; inhibition at 10 µM (hERG (KCNH2)): 46%; IC50 [7]: > 3.16 µM; CLint scaled at 1 µM [8]: < 6.8 mL/min/kg; concentration at 1 h [9]: 5460 ng/g; concentration at 1 h [10]: 648 ng/mL; Kp at 1 h [11]: 9.1; concentration at 1 h [12]: 774 nM |
| Cc1cccc(OC(=O)N2CCN3CCC2CC3)c1 | 25 nM | 46% | – | – |
| O=C(Nc1ccc(Br)cc1)N1CCN2CCC1CC2 | 328 nM | – | – | – |
| O=C(c1ccccc1)c1cccc(OC(=O)N2CCN3CCC2CC3)c1 | 11 nM | 98% | 2.61 µM | – |
| C[C@@H]1CN(C(=O)Oc2ccc(Br)cc2)CCN1 | > 5000 nM | < 0.1% | – | – |
| O=C(Oc1ccc(F)cc1)N1CCN2CCC1CC2 | 537 nM | 100% | 1.78 µM | – |
| O=C(Oc1ccccc1Br)N1CCN2CCC1CC2 | 725 nM | – | – | – |
| COc1cccc(OC(=O)N2CCN3CCC2CC3)c1 | 79 nM | 26% | – | – |
